The full list was thinned out, with hits kept by preference.
ABCB1 inh: ABCB1 efflux pump inhibitors, primary screen, cell-based, multiplex, flow cytometry, ABCG2 counter-screen; ATP-dependent translocase ABCB1 (Homo sapiens), P08183; CCRF-Adr cells, JC-1 efflux; inhibition, % at 6.6 µM; 190,000 tested, 0.067% active; in the data active means inhibition above about 40%;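 further: 0% = vehicle and 100% = reference inhibitor; higher value means more JC-1 retained so stronger ABCB1 efflux block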
Lmaj promast: Leishmania major promastigote growth inhibition, primary screen; Leishmania major promastigotes, resazurin fluorescence viability; 200,000 tested, 9% active; AID 1063, 2008; inhibition, % at 10 µM;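 further: promastigotes grown with compound for 44 hours at 28 °C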
ABCG2 inh: ABCG2 efflux pump inhibitors, primary screen, multiplex with ABCB1, IgMXP3 cells, flow cytometry; inhibition, % at 6.6 µM; 190,000 tested, 0.1% active; JC-1 efflux;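 active means inhibition above 80%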;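 further: 0% = DMSO and 100% = nicardipine control wells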
Target sequence (Q9UNQ0 whole entry, looked up): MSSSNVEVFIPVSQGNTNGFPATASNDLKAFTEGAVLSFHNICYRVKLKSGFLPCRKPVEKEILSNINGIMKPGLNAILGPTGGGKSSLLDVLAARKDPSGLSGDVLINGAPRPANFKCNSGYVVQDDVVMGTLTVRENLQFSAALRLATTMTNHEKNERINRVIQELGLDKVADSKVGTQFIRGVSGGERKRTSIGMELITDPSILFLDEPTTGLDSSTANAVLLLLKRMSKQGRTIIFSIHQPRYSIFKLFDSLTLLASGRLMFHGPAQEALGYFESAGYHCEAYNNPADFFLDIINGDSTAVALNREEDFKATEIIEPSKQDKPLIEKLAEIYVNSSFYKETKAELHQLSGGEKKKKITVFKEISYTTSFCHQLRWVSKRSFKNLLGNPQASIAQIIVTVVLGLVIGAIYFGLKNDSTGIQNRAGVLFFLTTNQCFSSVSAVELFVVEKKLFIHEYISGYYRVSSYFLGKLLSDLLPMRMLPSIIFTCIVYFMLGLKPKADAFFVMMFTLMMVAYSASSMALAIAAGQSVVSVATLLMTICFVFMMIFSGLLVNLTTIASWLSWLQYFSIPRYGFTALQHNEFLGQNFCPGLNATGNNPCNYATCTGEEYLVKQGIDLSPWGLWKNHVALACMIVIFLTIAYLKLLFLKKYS
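material = IgMXP3 (ABCG2) plus far-red-tagged CCRF-Adr (ABCB1) cells | amount = 3 million cells/mL, equal mix of both lines | also added = JC-1 transporter substrate | dosing = one concentration, 6.6 µM final | schedule = 10 min at 25 °C | measured by = flow cytometric JC-1 green MFI at 530 nm | read-out basis = percent efflux inhibition, scaled nicardipine 100% to DMSO 0%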
Avidin bead fluor: green autofluorescence of compounds with avidin beads – biophysical, 488/530 nm, flow cytometry, artefact control, profiling panel; compound fluorescence 488/530 nm; stronger effect = higher value; fluorescence (KMESF) at 10 µM; 220,000 tested, 0.38% active; AID 1775, 2009; in the data active means fluorescence above about 47
PKD1 inh: inhibitors of human PKD1 kinase, biochemical, fluorescence polarization. 200,000 tested, 0.056% active. inhibition, % (test concentration not listed). AID 797, 2007. Serine/threonine-protein kinase D1 (Homo sapiens), Q15139. PKD1 kinase fluorescence polarization assay
GSH fluor: compound fluorescence on glutathione beads, profiling panel, artefact control, biophysical, 488/530 nm, flow cytometry | AID 1776, 2009 | 190,000 tested, 0.25% active | GSH beads flow cytometry, compound fluorescence 488/530 nm; stronger effect = higher value | fluorescence (KMESF) at 10 µM; in the data active means fluorescence above about 89;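 further: glutathione beads carrying GST-tagged Bcl family fusion proteins plus one bare bead set; values are compound well signal with DMSO vehicle wells as background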
An asterisk follows results filed as active; · = not tested or not shown. Unless noted, no stated cut-off is given here; in the data, active means inhibition above about 50%; inactive means the rest.

SMILES | ABCB1 inh | Lmaj promast | ABCG2 inh | Avidin bead fluor | PKD1 inh | GSH fluor
O=C1C(NS(=O)(=O)c2cccs2)=C(N2CCN(c3cccc(Cl)c3)CC2)C(=O)c2ccccc21 | 1 | 99* | 2 | 9 | -9 | 11
CC(=O)N(Cc1ccc(F)cc1)c1cccc(C)c1C | 1 | -1 | 2 | 7 | -3 | 15
C=CCn1c(=O)c2ccccc2n2c(SCC(=O)Nc3sc(C)c(CC)c3C(=O)OCC)nnc12 | 3 | 71* | 4 | 15 | -8 | 9
COc1ccc(CCNC(=O)c2cc3c(=O)n(C)c4ccccc4c3n2C)c(OC)c1 | · | · | · | 3 | · | ·
CC(=O)c1nnn(-c2nc(N)nc(N(c3ccccc3)c3ccccc3)n2)c1C | 1 | 92* | 3 | 35 | -2 | 17
CC1CCN(CC(=O)Nc2ccc(N3CCCCCC3)cc2)CC1 | 0 | 78* | 0 | 9 | 4 | 23
CS(=O)(=O)NCC(c1cccnc1)N1CCN(c2ccccc2F)CC1 (stereo not given) | · | · | · | 7 | · | ·
Cc1cccc(Nc2nnc(SCC(=O)Nc3cccnc3Cl)s2)c1 | -1 | 62* | 3 | 6 | 2 | 8
CN(/N=C/c1cccnc1)c1cnn(-c2ccc(F)c(Cl)c2)c(=O)c1Cl | 0 | 68* | 0 | 8 | 3 | 21
Cc1ccc(CNCCC2=CCCCC2)cc1 | 0 | 70* | 0 | 8 | -1 | 5
Cc1cccc(N2C(=O)CC(N3CCN(c4ccccc4)CC3)C2=O)c1 (stereo not given) | · | -4 | · | 5 | 10 | 17
COc1ccc(C(=O)NCC(c2cccnc2)N2CCN(c3ccc(F)cc3)CC2)cc1OC (stereo not given) | 0 | 97* | 4 | 30 | -3 | 16
CCc1c(C)c(C#N)c2nc3ccccc3n2c1NCC1CCCO1 (stereo not given) | 2 | 68* | 2 | 8 | 4 | 29
O=C(c1cccs1)N1CCN=C1SCc1ccccc1F | 0 | -3 | 2 | 26 | -4 | 9
CCCCSc1nnc(-c2ccccc2NC(C)=O)c(=O)[nH]1 | 1 | -3 | 5 | 6 | -6 | 13
CCN(CC)CCN(Cc1cc2cc(C)c(C)cc2[nH]c1=O)C(=S)NCc1ccco1 | 2 | 60* | 0 | 11 | -3 | 15
O=C(c1cnn2c(C(F)(F)F)cc(-c3ccc(Br)cc3)nc12)N1CCOCC1 | 2 | 38 | 9 | 20 | -10 | 10
Cc1ccc(S(=O)(=O)NN=C2C3CC4CC(C3)CC2C4)cc1[N+](=O)[O-] | 1 | -8 | 54 | 21 | -9 | 10
CN(C)/N=C/C=C1\CC/C(=C\c2ccc(Br)cc2)C1=O | 0 | 77* | 8 | 10 | -1 | 11
Cc1cc(C)n2nc(C(=O)OCCOc3cccc(Br)c3)nc2n1 | 1 | -6 | 3 | 8 | -3 | 253*
CN1CCN(Cc2cccc(Oc3ccccc3)c2)CC1 | 0 | 100* | 9 | 2 | -7 | 57
CCOC(=O)c1nnc(-c2ccc(C)cc2)nc1Sc1ccc(Cl)cc1 | 2 | 54* | 11 | 5 | 2 | 36
COc1ccc(-c2nc(CN3CCN(c4cc(C)nc(C)c4)CC3)c(C)o2)c2ccccc12 | 0 | 100* | 14 | 14 | 3 | 11
Nc1c(-c2ccccc2)c(CSc2nc3ccccc3[nH]2)nn1-c1cccc(Cl)c1 | 22 | 98* | 32 | 10 | 0 | 6
Cc1nn(-c2ccccn2)c2nc(-c3cccs3)cc(C(=O)N3CCOCC3)c12 | 4 | 84* | 14 | 6 | -6 | 27
SMILES | ABCB1 inh | Lmaj promast | ABCG2 inh | Avidin bead fluor | PKD1 inh | GSH fluor
Cn1c(=O)n(C)c2cc(/C=N/n3cnnc3)ccc21 | 0 | 19 | 1 | 35 | 4 | 13
CC(C)(C)NS(=O)(=O)c1cc(C(=O)Nc2sccc2C#N)ccc1Cl | 0 | 54* | 44 | 12 | -3 | 9
Cc1ccc(C)c(S(=O)(=O)N2CCN(Cc3ccc(O)c4ncccc34)CC2)c1 | 3 | 100* | 3 | 9 | 2 | 13
O=C(NC(=S)NCCO)c1sc2ccccc2c1Cl | 1 | 63* | 31 | 12 | -1 | 13
COc1cc(N2C(=O)C=CC2=O)c(OC)cc1Cl | · | · | · | 5 | · | ·
Cn1c(-c2ccc3c(c2)OCO3)cnc1NCc1cccc(Cl)c1 | 2 | 93* | 28 | 27 | -2 | 9
COc1ccc(-c2nnc(NC(=O)c3ccc(S(=O)(=O)N4CCCc5ccccc54)cc3)o2)cc1 | 0 | 99* | -1 | 26 | -3 | 15
O=C(Cn1c(=O)oc2cc(S(=O)(=O)N3CCCC3)ccc21)Nc1cccc(C(F)(F)F)c1 | 0 | 100* | 0 | 7 | -15 | 9
CCCn1nnc(NC(=O)c2cccc(OCc3ccccc3)c2)n1 | 0 | 52* | 3 | 36 | -4 | 19
Cn1nc([N+](=O)[O-])nc1Oc1ccc(C(C)(C)C)cc1 | 0 | 22 | 2 | 5 | 7 | 10
CCn1c(Sc2ccc([N+](=O)[O-])cn2)nnc1-c1ccco1 | 0 | 10 | -1 | 6 | 1 | 14
COc1ccc(N2CCN(C(CNC(=O)c3cccc(Cl)c3)c3cccnc3)CC2)cc1 (stereo not given) | 1 | 96* | 3 | 12 | -1 | 15
Cc1cnc(C(=O)N2CCN(c3ccc(C(F)(F)F)cn3)CC2)cn1 | · | · | · | 6 | · | ·
COc1ccccc1/C=C/CN1CCOCC1 | 0 | 1 | 2 | 9 | -7 | 32
COc1ccc(/C=N/NC(=O)c2ccc3nc[nH]c3c2)cc1OC | · | · | · | 7 | · | ·
CCSC1=NC(C)(C)C=C(/C=C/c2ccc(Cl)cc2Cl)N1 | 0 | 100* | 2 | 12 | 9 | 52
Cn1c(CSc2ncccn2)nnc1SCC(=O)N1CCCc2ccccc21 | 0 | -7 | 4 | 12 | 4 | 10
C=CCc1ccccc1OCC(CN1CCCCC1)OC(C)=O (stereo not given) | -2 | 65* | -2 | 9 | -4 | 35
CC1CCCC2(C1)NC(=S)N(c1ccccc1)N2 (stereo not given) | 0 | 84* | 0 | 18 | 2 | 9
Cc1ccc(CN2CCSc3ccc(C(=O)NCc4cccnc4)cc32)cc1 | 7 | 10 | 0 | 8 | 8 | 13
CCNc1ccc(Br)cc(C(=O)/C=C/c2ccccc2Cl)c1=O | · | 99* | · | · | 0 | ·

Screening data: PubChem, several laboratories
